Data taken from the array DNA melting data of Ke et al. (doi:10.1101/2024.01.08.574731).

Legend:
[1] = melting temperature; fluorescence melt of hairpins on a sequencing array, two-state fit, raised by 9.35 °C to match UV melts; conditions: sodium 0.088 M
Procedure, shortened: (§1)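 On a sequenced MiSeq flow cell, library hairpins with annealed Cy3 and quencher oligos were imaged for Cy3 fluorescence in 2.5 °C steps up to 60 °C, in 50 mM Na-HEPES pH 8.0, 25 mM NaCl. Normalisation used pre-quench Cy3 and control constructs. Bootstrapped two-state fits gave melting temperature and folding enthalpy, combined by inverse variance across four replicates and with fitted temperatures raised by 9.35 °C to match UV melts.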

[2] = folding enthalpy; higher = less favourable; fluorescence melt of hairpins on a sequencing array, two-state fit; conditions: sodium 0.088 M
Procedure, shortened: as §1

Which results are given for GGCGACGGAAACATCGCC (((((.(....).)))))?
Tm [1]: 55.4 °C; folding enthalpy [2]: -42.6 kcal/mol

Which Tm [1] does the source give for GGCGACGGAAACGTCACC ((.((((....)))).)) here?
The Tm was 54.7 °C.

And the folding enthalpy [2]?
The folding enthalpy was -33.5 kcal/mol.

Which Tm [1] does the source give for GGCGACTCGAAAGAGGCC (((..(((....)))))) here?
The Tm was 49.7 °C.

What about the folding enthalpy [2] of the same sequence?
Its folding enthalpy is -16.9 kcal/mol.

Which Tm [1] does the source give for GGCGAGCGAAAGCTAGCC (((.(((....))).))) here?
Its Tm is 68.7 °C.

What about the folding enthalpy [2] of the same sequence?
The folding enthalpy was -42.2 kcal/mol.

Which Tm [1] does the source give for GGCGAGCGAAAGCTGCC (((.(((....)))))) here?
The Tm was 66.9 °C.

And the folding enthalpy [2]?
Its folding enthalpy is -27.6 kcal/mol.

For GGCGAGGGAAACCTCACC ((.((((....)))).)), which Tm [1] is on record?
The Tm was 48.5 °C.

What about the folding enthalpy [2] of the same sequence?
The folding enthalpy was -31.7 kcal/mol.

Which Tm [1] does the source give for GGCGAGGGAAACCTCGTC (.(((((....))))).) here?
The Tm was 60.8 °C.

And the folding enthalpy [2]?
The folding enthalpy was -36.4 kcal/mol.

What does the source list for GGCGATGGAAACATTGCC (((.(((....))).)))?
Tm [1]: 55.2 °C; folding enthalpy [2]: -47.2 kcal/mol

With GGCGCCGAAAGGCTTGCC ((((((....)))..))) as the sequence, how does the Tm [1] read?
The Tm was 53.4 °C.

What about the folding enthalpy [2] of the same sequence?
The folding enthalpy was -19.9 kcal/mol.

What does the source list for GGCGCCGGAAACAGCGCC (((((.(....).)))))?
Tm [1]: 65.2 °C; folding enthalpy [2]: -34.8 kcal/mol

With GGCGCTCCGAAAGGAGCC (((..(((....)))))) as the sequence, how does the Tm [1] read?
The Tm was 47.8 °C.

And the folding enthalpy [2]?
Its folding enthalpy is -7.43 kcal/mol.

For GGCGCTCGAAAGAGGGCC (((.(((....))).))), which Tm [1] is on record?
The Tm was 68.4 °C.

What about the folding enthalpy [2] of the same sequence?
The folding enthalpy was -39.6 kcal/mol.

Which results are given for GGCGCTGGAAACAACGCC ((((.((....)).))))?
Tm [1]: 55.2 °C; folding enthalpy [2]: -41 kcal/mol

What does the source list for GGCGCTGGAAACAGCACC ((.((((....)))).))?
Tm [1]: 54.8 °C; folding enthalpy [2]: -29.7 kcal/mol

For GGCGGCGAAAGCCCGGCC ((((((....)))..))), which Tm [1] is on record?
The Tm was 61.5 °C.

And the folding enthalpy [2]?
The folding enthalpy was -17.7 kcal/mol.

What does the source list for GGCGGCGAAAGCCGCGCC ((((((....)))..)))?
Tm [1]: 68 °C; folding enthalpy [2]: -6.34 kcal/mol

With GGCGGCGAAAGCCGGGCC ((((((....)))..))) as the sequence, how does the Tm [1] read?
Its Tm is 58.1 °C.

What about the folding enthalpy [2] of the same sequence?
Its folding enthalpy is -10.1 kcal/mol.

Which results are given for GGCGGTACGAAAGTAGCC (((..(((....))))))?
Tm [1]: 50.7 °C; folding enthalpy [2]: -18.8 kcal/mol

What does the source list for GGCGGTCCGAAAGGAGCC (((..(((....))))))?
Tm [1]: 46.6 °C; folding enthalpy [2]: -17.7 kcal/mol

For GGCGTAGGAAACCACGCC (((((.(....).))))), which Tm [1] is on record?
The Tm was 56.2 °C.

And the folding enthalpy [2]?
The folding enthalpy was -53.2 kcal/mol.

What does the source list for GGCGTAGGAAACTATGCC (((.(((....))).)))?
Tm [1]: 53.5 °C; folding enthalpy [2]: -41.8 kcal/mol

With GGCGTCGAAAGACACGCC ((((((....)))..))) as the sequence, how does the Tm [1] read?
The Tm was 55 °C.

And the folding enthalpy [2]?
The folding enthalpy was -32 kcal/mol.

Which results are given for GGCGTCGAAAGACGAGCC ((((((....)))..)))?
Tm [1]: 54 °C; folding enthalpy [2]: -16.7 kcal/mol

Which results are given for GGCGTCGAAAGACTCGCC ((((((....)))..)))?
Tm [1]: 50.1 °C; folding enthalpy [2]: -20.6 kcal/mol

For GGCGTCGAAAGACTTGCC ((((((....)))..))), which Tm [1] is on record?
Its Tm is 48.9 °C.

What about the folding enthalpy [2] of the same sequence?
The folding enthalpy was -24.6 kcal/mol.

Which Tm [1] does the source give for GGCGTCGGAAACGGTGCC (((..((....))..))) here?
Its Tm is 51.6 °C.

And the folding enthalpy [2]?
Its folding enthalpy is -30.6 kcal/mol.

With GGCGTGCGAAAGCAGCC (((.(((....)))))) as the sequence, how does the Tm [1] read?
Its Tm is 67.8 °C.

And the folding enthalpy [2]?
The folding enthalpy was -26.9 kcal/mol.

What does the source list for GGCGTGGGAAACCACGTC (.(((((....))))).)?
Tm [1]: 62.3 °C; folding enthalpy [2]: -21.1 kcal/mol

For GGCGTGGGAAACTACGCC (((((.(....).))))), which Tm [1] is on record?
The Tm was 61.2 °C.

And the folding enthalpy [2]?
The folding enthalpy was -48 kcal/mol.

For GGCGTGGGAAACTGCGCC ((((..(....)..)))), which Tm [1] is on record?
The Tm was 55.7 °C.

And the folding enthalpy [2]?
The folding enthalpy was -52.5 kcal/mol.

What does the source list for GGCGTTGGAAACAATGCC (((.(((....))).)))?
Tm [1]: 56.5 °C; folding enthalpy [2]: -53.7 kcal/mol

What does the source list for GGCTAAGCGAAAGCTGCC (((..(((....))))))?
Tm [1]: 54.6 °C; folding enthalpy [2]: -23.7 kcal/mol

Which results are given for GGCTAAGGAAACTTGGCC (((.(((....))).)))?
Tm [1]: 50.4 °C; folding enthalpy [2]: -29.6 kcal/mol

With GGCTAATCGAAAGATGCC (((..(((....)))))) as the sequence, how does the Tm [1] read?
Its Tm is 45.2 °C.

What about the folding enthalpy [2] of the same sequence?
Its folding enthalpy is -27.2 kcal/mol.

For GGCTACCCGAAAGGGGCC (((..(((....)))))), which Tm [1] is on record?
Its Tm is 50.6 °C.

What about the folding enthalpy [2] of the same sequence?
Its folding enthalpy is -18.9 kcal/mol.

Which results are given for GGCTACCGAAAGGTCGCC (((.(((....))).)))?
Tm [1]: 58.6 °C; folding enthalpy [2]: -39.2 kcal/mol

For GGCTACCGAAAGGTGCC (((.(((....)))))), which Tm [1] is on record?
Its Tm is 61.2 °C.

What about the folding enthalpy [2] of the same sequence?
The folding enthalpy was -31.3 kcal/mol.

Which results are given for GGCTACGAAAGTATAGCC ((((((....)))..)))?
Tm [1]: 49.9 °C; folding enthalpy [2]: -25.1 kcal/mol

Which results are given for GGCTACGAAAGTATTGCC ((((((....)))..)))?
Tm [1]: 44.1 °C; folding enthalpy [2]: -20.1 kcal/mol

For GGCTACGGAAACACAGCC ((((..(....)..)))), which Tm [1] is on record?
Its Tm is 35.5 °C.

What about the folding enthalpy [2] of the same sequence?
Its folding enthalpy is -23.6 kcal/mol.

What does the source list for GGCTACGGAAACGCAGCC ((((.((....)).))))?
Tm [1]: 52.6 °C; folding enthalpy [2]: -53 kcal/mol

What does the source list for GGCTAGAAATAGCC (((((....)))))?
Tm [1]: 51.5 °C; folding enthalpy [2]: -24.6 kcal/mol

What does the source list for GGCTAGCCGAAAGGCGCC (((..(((....))))))?
Tm [1]: 59 °C; folding enthalpy [2]: -15.9 kcal/mol

With GGCTAGCGAAAGCTGCC (((.(((....)))))) as the sequence, how does the Tm [1] read?
Its Tm is 64.3 °C.

What about the folding enthalpy [2] of the same sequence?
The folding enthalpy was -22.7 kcal/mol.

With GGCTAGCGAAAGCTTGCC (((.(((....))).))) as the sequence, how does the Tm [1] read?
The Tm was 65.6 °C.

And the folding enthalpy [2]?
The folding enthalpy was -36.3 kcal/mol.
